Where two headings read alike, the source gives them in different places.
Key:
MMP-2 [1] = target: T1, MMP-2 (Homo sapiens, UniProt P08253); conditions: cited from earlier work
T1 sequence (P08253 110-660): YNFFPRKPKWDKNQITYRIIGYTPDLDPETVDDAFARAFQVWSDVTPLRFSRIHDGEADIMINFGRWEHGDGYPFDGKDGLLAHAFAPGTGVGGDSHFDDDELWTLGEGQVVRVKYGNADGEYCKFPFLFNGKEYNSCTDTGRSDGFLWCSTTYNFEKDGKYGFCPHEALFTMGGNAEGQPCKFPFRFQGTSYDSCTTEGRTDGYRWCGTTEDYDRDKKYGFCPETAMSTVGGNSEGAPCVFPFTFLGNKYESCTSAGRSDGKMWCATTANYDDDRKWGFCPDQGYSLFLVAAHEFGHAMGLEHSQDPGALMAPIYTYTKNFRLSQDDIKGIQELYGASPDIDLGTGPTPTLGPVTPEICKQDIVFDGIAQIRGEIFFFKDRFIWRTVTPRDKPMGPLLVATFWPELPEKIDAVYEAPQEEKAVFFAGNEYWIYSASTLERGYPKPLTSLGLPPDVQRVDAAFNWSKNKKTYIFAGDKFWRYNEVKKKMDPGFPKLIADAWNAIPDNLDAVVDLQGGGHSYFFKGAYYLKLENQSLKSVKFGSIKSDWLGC

MMP-9 = MMP-9 (Homo sapiens, UniProt P14780); experiment: Peptide cleavage kinetics with activated MMP-9; assay type: biochemical; conditions: for Km / kcat: activated MMP-9 10 nM, Tris-HCl protease buffer pH 7.4, HPLC, n=3
In short: (§1)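 Reactions were stopped at set times with EDTA. Products were resolved by C18 reversed-phase HPLC (30–70% acetonitrile/0.1% TFA gradient, 15 min, 1 mL/min) with fluorescence and photodiode-array detection. Fragments were assigned against synthetic fragment retention times and confirmed by MALDI-MS. n≥3.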

MMP-2 [2] = target: T1, MMP-2; experiment: Peptide cleavage kinetics with activated MMP-2; assay type: biochemical; conditions: for Km / kcat: activated MMP-2 10 nM, Tris-HCl protease buffer pH 7.4, HPLC, n=3
In short: as §1

U-87 MG cells = experiment: Peptide and peptide-platinate activity, modified MTT assay; assay type: cell-based; conditions: 24 hours, nonlinear curve fitting, n=3
In short: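 They were plated at 50,000 cells/mL one day before, then exposed to a concentration series of test compound for 24 h. Viability relative to untreated control was read by modified MTT (Aqueous One). IC50 came from nonlinear curve fit. n≥3.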

Sequence of MMP-9 (P14780 107-707 limits assumed): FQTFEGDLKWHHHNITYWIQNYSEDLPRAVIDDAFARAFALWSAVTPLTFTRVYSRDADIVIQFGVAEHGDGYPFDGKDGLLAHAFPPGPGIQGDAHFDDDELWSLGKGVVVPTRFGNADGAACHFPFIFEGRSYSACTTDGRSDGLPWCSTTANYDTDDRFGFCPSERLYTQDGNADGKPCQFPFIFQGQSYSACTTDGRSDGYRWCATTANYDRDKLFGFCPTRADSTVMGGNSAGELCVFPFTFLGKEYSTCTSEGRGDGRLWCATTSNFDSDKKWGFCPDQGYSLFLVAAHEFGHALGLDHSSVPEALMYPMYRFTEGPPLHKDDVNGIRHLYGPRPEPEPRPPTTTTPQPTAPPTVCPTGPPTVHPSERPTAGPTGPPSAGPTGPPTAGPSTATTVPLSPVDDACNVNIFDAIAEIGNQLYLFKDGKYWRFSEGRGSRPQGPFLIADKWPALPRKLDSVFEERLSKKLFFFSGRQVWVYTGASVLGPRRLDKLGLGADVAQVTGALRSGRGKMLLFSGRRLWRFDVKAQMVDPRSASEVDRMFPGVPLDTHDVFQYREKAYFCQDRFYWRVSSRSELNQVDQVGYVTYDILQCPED

| Molecule | Km (MMP-9) [µM] | kcat (MMP-9) [s⁻¹] | Km (MMP-2 [2]) [µM] | kcat (MMP-2 [2]) [s⁻¹] | IC50 (U-87 MG cells) [µM] | also measured |
| --- | --- | --- | --- | --- | --- | --- |
| GPAGLLG |  |  |  |  |  | cleavage site (MMP-2 [1]): cleaved between glycine and leucine |
| K*AGLLC-CONH2 | 160 ± 100 | 0.04 ± 0.01 | 1400 ± 400 | 0.24 ± 0.08 |  |  |
| N.N.[Cl][Pt][Cl] [cisplatin] |  |  |  |  | 46.9 ± 15 |  |
| K*PAGLLGC-CONH2 | 400 ± 100 | 9.6 ± 2.1 | 1000 ± 500 | 10.7 ± 4.8 |  | cleavage site (MMP-9; cleaved with MMP-9 for 2 hours, HPLC comparison with synthesized fragment K*PAG): cleaved between glycine and leucine; cleavage site (MMP-2 [2]; cleaved with MMP-2 for 2 hours, HPLC comparison with synthesized fragment K*PAG): cleaved between glycine and leucine |
| [Cl][Pt-2]([Cl])([Cl])[Cl].[K+].[K+] [K2PtCl4, potassium tetrachloroplatinate] |  |  |  |  | 70.7 ± 15 |  |

— article PMC2592099 (Peptides, 2008)
